Results published in ChEMBL document CHEMBL1944532, “Synthesis and evaluation of anticancer activity of some novel 6-aryl-2-(p-sulfamylphenyl)-pyridazin-3(2H)-ones” (Eur J Med Chem, 2012).
Active and inactive are the calls of the source. The rule behind the calls is not given here.

Tests used:
CCRF-CEM = test: Cytotoxicity against human CCRF-CEM cells after 48 hrs by SRB assay; format: functional
Outline: (§1)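 NCI ~60-line panel in RPMI-1640 with 5% fetal calf serum and 2 mM L-glutamine, pre-incubated 24 h. Compound in DMSO tested at five 10-fold concentrations (10^-4 to 10^-8 M) with 48 h continuous exposure. Growth measured by sulforhodamine B protein assay. GI50 (50% net growth inhibition), TGI (total inhibition) and LC50 (50% net cell death) derived from dose-response.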

NCI-H322M = test: Cytotoxicity against human NCI-H322M cells after 48 hrs by SRB assay; format: functional
Outline: (§2)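 NCI five-dose screen on the ~60-line human tumor panel. Cells grown in RPMI-1640 with 5% fetal calf serum and 2 mM L-glutamine, seeded at line-dependent density and preincubated 24 h. Compound added from DMSO at 10-fold dilutions from 10^-4 to 10^-8 M, continuous exposure 48 h. Growth read by sulforhodamine B protein stain. GI50, TGI and LC50 derived per line.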

OVCAR-5 = test: Antitumor activity against human OVCAR5 cells implanted in mouse dosed qd for 4 days by formazan dye-based hollow fiber assay; format: functional, organism-based
Outline: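 Cells grown inside polyvinylidene fluoride hollow fibers; each line implanted into both intraperitoneal and subcutaneous compartments in mice. Compound given ip at two doses on a QD x 4 schedule. Fibers then recovered and viable cell mass measured by formazan dye conversion. Scored 2 per dose giving ≥50% reduction in viable cell mass (%T/C 50).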

BT-549 = test: Cytotoxicity against human BT549 cells after 48 hrs by SRB assay; format: functional; conditions: BT-549, 48 h; outline: as §1
SF-295 = test: Cytotoxicity against human SF295 cells assessed as cell growth at 10 uM after 48 hrs by SRB assay; format: functional; conditions: SF-295, 48 h, read-out: Activity
Outline: (§3)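 NCI primary single-dose screen at 10^-5 M against the full panel of about 60 human tumor cell lines. Cells were in RPMI-1640 with 5% fetal calf serum and 2 mM L-glutamine and preincubated 24 h. Compound was given in DMSO with 48 h exposure. Growth was estimated by sulforhodamine B protein assay.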

NCI-H522 [1] = test: Cytotoxicity against human NCI-H522 cells assessed as cell growth at 10 uM after 48 hrs by SRB assay; format: functional; conditions: NCI-H522, 48 h, read-out: Activity; outline: as §3
HCT-116 = test: Cytotoxicity against human HCT116 cells after 48 hrs by SRB assay; format: functional; conditions: HCT-116, 48 h; outline: as §1
MOLT-4 = test: Cytotoxicity against human MOLT4 cells assessed as cell growth at 10 uM after 48 hrs by SRB assay; format: functional; conditions: MOLT-4, 48 h, read-out: Activity; outline: as §3
U-251 = test: Cytotoxicity against human U251 cells after 48 hrs by SRB assay; format: functional; conditions: U-251, 48 h
Outline: (§4)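 NCI 60-cell-line five-dose screen. Cells were grown in 1640 medium with 5% fetal calf serum and 2 mM L-glutamine, with inoculum density set by cell line, and pre-incubated 24 h. Compound in DMSO was added at 10^-4 to 10^-8 M (10-fold steps) with 48 h continuous exposure. Growth was read by SRB protein assay, and GI50, TGI and LC50 were derived from dose-response.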

HCT-15 = test: Cytotoxicity against human HCT15 cells after 48 hrs by SRB assay; format: functional; conditions: HCT-15, 48 h; outline: as §1
TK-10 [2] = test: Cytotoxicity against human TK10 cells assessed as cell growth at 10 uM after 48 hrs by SRB assay; format: functional; conditions: TK-10, 48 h, read-out: Activity
Outline: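 NCI primary one-dose screen at 10^-5 M against the full panel of about 60 human tumour cell lines, run to the NCI Drug Evaluation Branch protocol.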

NCI-H522 [3] = test: Cytotoxicity against human NCI-H522 cells after 48 hrs by SRB assay; format: functional; conditions: NCI-H522, 48 h; outline: as §2
OVCAR-3 = test: Cytotoxicity against human OVCAR3 cells assessed as cell growth at 10 uM after 48 hrs by SRB assay; format: functional; conditions: OVCAR-3, 48 h, read-out: Activity; outline: as §3
NCI-H460 = test: Cytotoxicity against human NCI-H460 cells after 48 hrs by SRB assay; format: functional; conditions: NCI-H460, 48 h; outline: as §2
HCC 2998 = test: Cytotoxicity against human HCC2998 cells after 48 hrs by SRB assay; format: functional; conditions: HCC 2998, 48 h; outline: as §1
NCI-H226 = test: Cytotoxicity against human NCI-H226 cells assessed as cell growth at 10 uM after 48 hrs by SRB assay; format: functional; conditions: NCI-H226, 48 h, read-out: Activity; outline: as §3
UACC-257 = test: Cytotoxicity against human UACC257 cells after 48 hrs by SRB assay; format: functional; conditions: UACC-257, 48 h; outline: as §4
SF-268 = test: Cytotoxicity against human SF268 cells assessed as cell growth at 10 uM after 48 hrs by SRB assay; format: functional; conditions: SF-268, 48 h, read-out: Activity; outline: as §3
K562 = test: Cytotoxicity against human K562 cells after 48 hrs by SRB assay; format: functional; conditions: K562, 48 h; outline: as §1
SK-MEL-2 = test: Cytotoxicity against human SK-MEL-2 cells after 48 hrs by SRB assay; format: functional; conditions: SK-MEL-2, 48 h; outline: as §2
LOX IMVI = test: Cytotoxicity against human LOXIMVI cells after 48 hrs by SRB assay; format: functional; outline: as §2
MDA-MB-468 = test: Cytotoxicity against human MDA-MB-468 cells after 48 hrs by SRB assay; format: functional; conditions: MDA-MB-468, 48 h; outline: as §2
TK-10 [4] = test: Cytotoxicity against human TK10 cells after 48 hrs by SRB assay; format: functional; conditions: TK-10, 48 h; outline: as §4

Work on CCc1ccc(-c2ccc(=O)n(-c3ccc(S(N)(=O)=O)cc3)n2)cc1 yielded an LC50 (CCRF-CEM) greater than 100 µM, a GI50 (CCRF-CEM; read-out: GI50) of 0.786 µM and a GI50 (CCRF-CEM; read-out: pGI50 (converted)) of 0.794 µM. It also gave a TGI (CCRF-CEM; read-out: pTGI) greater than 100 µM, an LC50 (NCI-H322M) greater than 100 µM and a GI50 (NCI-H322M; read-out: GI50) of 14.3 µM. For the same compound, the GI50 (NCI-H322M; read-out: pGI50 (converted)) was 14.1 µM, the TGI (NCI-H322M; read-out: pTGI (converted)) was 100 µM and the Activity (OVCAR-5) was “inactive”. It also gave an LC50 (BT-549) of 85.1 µM, a GI50 (BT-549; read-out: GI50) of 0.756 µM and a GI50 (BT-549; read-out: pGI50 (converted)) of 0.759 µM. For the same compound, the TGI (BT-549; read-out: pTGI (converted)) was 17.8 µM, the growth at 10 µM (SF-295) was 18.4% and the growth at 10 µM (NCI-H522 [1]) was -33.6%. For the same compound, the LC50 (concentration causing 50% net cell death) (HCT-116) was greater than 100 µM, the GI50 (HCT-116; read-out: GI50) was 0.535 µM and the GI50 (HCT-116; read-out: pGI50 (converted)) was 0.537 µM. It also gave a TGI (HCT-116; read-out: pTGI (converted)) of 19.1 µM, a growth at 10 µM (MOLT-4) of 16% and an LC50 (U-251) greater than 100 µM. For the same compound, the GI50 (U-251; read-out: GI50) was 1.58 µM, the GI50 (U-251; read-out: pGI50 (converted)) was 1.58 µM and the TGI (U-251; read-out: pTGI (converted)) was 24 µM. The LC50 (HCT-15) was greater than 100 µM, the GI50 (HCT-15; read-out: GI50) was 0.661 µM and the GI50 (HCT-15; read-out: pGI50 (converted)) was 0.661 µM. The TGI (HCT-15; read-out: pTGI) was greater than 100 µM, the growth at 10 µM (TK-10 [2]) was 76.8% and the LC50 (NCI-H522 [3]) was greater than 100 µM. For the same compound, the GI50 (NCI-H522 [3]; read-out: GI50) was 0.0966 µM, the GI50 (NCI-H522 [3]; read-out: pGI50 (converted)) was 0.0955 µM and the TGI (NCI-H522 [3]; read-out: pTGI (converted)) was 0.631 µM. The growth at 10 µM (OVCAR-3) was -56.8%, the LC50 (NCI-H460) was 63.1 µM and the GI50 (NCI-H460; read-out: GI50) was 0.438 µM. It also gave a GI50 (NCI-H460; read-out: pGI50 (converted)) of 0.437 µM, a TGI (NCI-H460; read-out: pTGI (converted)) of 4.47 µM and an LC50 (HCC 2998) greater than 100 µM. It also gave a GI50 (HCC 2998; read-out: GI50) of 2.62 µM, a GI50 (HCC 2998; read-out: pGI50 (converted)) of 2.63 µM and a TGI (HCC 2998; read-out: pTGI) greater than 100 µM. The growth at 10 µM (NCI-H226) was 94.1%, the LC50 (UACC-257) was greater than 100 µM and the GI50 (UACC-257; read-out: GI50) was greater than 100 µM. It also gave a GI50 (UACC-257; read-out: pGI50 (converted)) greater than 100 µM, a TGI (UACC-257; read-out: pTGI) greater than 100 µM and a growth at 10 µM (SF-268) of 42%. For the same compound, the GI50 (K562; read-out: GI50) was 0.257 µM, the GI50 (K562; read-out: pGI50 (converted)) was 0.257 µM and the CC50 (K562; read-out: pLC50 (the source's name) (converted)) was greater than 100 µM. It also gave a TGI (K562; read-out: pTGI) greater than 100 µM, an LC50 (SK-MEL-2) greater than 100 µM and a GI50 (SK-MEL-2; read-out: GI50) of 10.7 µM. It also gave a GI50 (SK-MEL-2; read-out: pGI50 (converted)) of 10.7 µM, a TGI (SK-MEL-2; read-out: pTGI (converted)) of 72.4 µM and an LC50 (LOX IMVI) greater than 100 µM. For the same compound, the GI50 (LOX IMVI; read-out: GI50) was 5.27 µM, the GI50 (LOX IMVI; read-out: pGI50 (converted)) was 5.25 µM and the TGI (LOX IMVI; read-out: pTGI) was greater than 100 µM. It also gave an LC50 (MDA-MB-468) greater than 100 µM, a GI50 (MDA-MB-468; read-out: GI50) of 3.18 µM and a GI50 (MDA-MB-468; read-out: pGI50 (converted)) of 3.16 µM. It also gave a TGI (MDA-MB-468; read-out: pTGI) greater than 100 µM, an LC50 (TK-10 [4]) of 77.6 µM and a GI50 (TK-10 [4]; read-out: GI50) of 10.8 µM. The GI50 (TK-10 [4]; read-out: pGI50 (converted)) was 11 µM and the TGI (TK-10 [4]; read-out: pTGI (converted)) was 28.8 µM.
